Bioassay records as filed in PubChem BioAssay.
Shown are actives, neighbours in structure and some others; about 2.6% of the full set was active somewhere.
PG9 binder: binders of HIV-1 gp120 antibody PG9, primary screen, biochemical, TR-FRET. TR-FRET gp120-PG9 antibody binding. inhibition, % at 6.7 µM. 360,000 compounds, 0.43% hits; in the data active means inhibition above about 8.5%
rCAG binder: binders of r(CAG) RNA repeats, primary screen, biochemical, fluorescence; 370,000 compounds, 1.3% hits; inhibition, % at 3 µM; r(CAG) RNA repeat, TO-PRO-1 dye displacement fluorescence;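 active means inhibition above the plate cutoff, the mean of all test compounds on that plate plus 3 SD, cut at about 35% in these data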;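 further: higher means more dye released from RNA so lower well fluorescence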
NR2E3 ag-1: inhibitors of NR2E3-RetCOR corepressor binding, primary screen, NR2E3 agonist project, biochemical, TR-FRET, GST-NR2E3, biotin-RetCOR; Photoreceptor-specific nuclear receptor (Homo sapiens), Q9Y5X4; 1536-well; inhibition of corepressor binding, % at 4.78 µM; 320,000 compounds, 0.12% hits;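 active means percent inhibition above the cutoff of mean plus 3 SD of all tested compounds, set per screening campaign, cut at about 20% in these data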
Target sequence (Q9Y5X4 whole entry, looked up): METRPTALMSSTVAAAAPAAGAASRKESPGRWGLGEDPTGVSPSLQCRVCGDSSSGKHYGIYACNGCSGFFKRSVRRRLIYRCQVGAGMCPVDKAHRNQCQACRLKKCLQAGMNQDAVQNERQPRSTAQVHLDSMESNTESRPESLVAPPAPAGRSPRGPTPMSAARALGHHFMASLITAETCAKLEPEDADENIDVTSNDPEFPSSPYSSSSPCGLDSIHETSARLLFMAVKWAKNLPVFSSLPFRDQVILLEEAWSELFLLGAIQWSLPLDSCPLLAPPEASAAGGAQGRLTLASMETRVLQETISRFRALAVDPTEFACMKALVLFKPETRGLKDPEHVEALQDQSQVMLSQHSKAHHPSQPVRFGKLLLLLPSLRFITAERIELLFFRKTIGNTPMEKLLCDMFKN
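Test system: GST-NR2E3 and biotin-RetCOR proteins | Quantity: 1.35 nM GST-tagged NR2E3 final | Medium: Tris pH 7.5 | Also added: 7 nM biotin-RetCOR | Dosing: Compound at 4.8 µM, single dose | Timing: 5 h at 4 °C | Detection: Time-resolved FRET | Read-out basis: Percent inhibition | Benchmarks: Biotin wells as high control, 0.6% DMSO wells as low control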
NR1D1 modulator: modulators of Rev-erb alpha DNA binding, primary screen, biochemical, FITC-DNA, fluorescence polarization, uHTS; AID 1259318, 2017; Rev-erbα–FITC-DNA binding, 90 min; Nuclear receptor subfamily 1 group D member 1 (Homo sapiens), P20393; activity, % at 10 µM; 370,000 compounds, 0.79% hits;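 active means activity above about 14%, limit read from the data; passing the limit was not always enough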
NR2E3 ag-2: NR2E3 agonists in two-hybrid cells, primary screen, cell-based, luminescence, CHO-S, Gal4-NCOR/VP16-NR2E3 | 360,000 compounds, 0.35% hits | Photoreceptor-specific nuclear receptor (Homo sapiens), Q9Y5X4 | inhibition of corepressor binding, % at 3.98 µM | luciferase;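 active means inhibition above the mean of all tested compounds plus 3 SD, cut at about 70% in these data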;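 further: higher means lower luciferase signal from less NR2E3 corepressor binding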
Rev-erbA confirm: modulators of Rev-erb alpha DNA binding, confirmation, biochemical, FITC-DNA, fluorescence polarization, single point. AID 1259319, 2017. 90 min. shares compounds with NR1D1 modulator. activation, % at 25 µM. 3,000 compounds, 61% hits;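 active means activation at or above a set limit, or at least 3 SD above the negative control mean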
RORg DNA counter: modulation of RORgamma DNA binding, dose response, counter-screen for Rev-erb alpha modulator project, biochemical, fluorescence polarization, FITC-DNA. 910 compounds, 8% hits. purified RORgamma protein-FITC-DNA binding. IC50, µM. shares compounds with NR1D1 modulator;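 active means Compounds whose fitted half-maximal concentration for disrupting protein-DNA binding is below 10 micromolar; the record names Rev-erb in its text, so the target is in doubt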
Hits are given with their value; i = inactive; nt = no result shown.

SMILES	PG9 binder	rCAG binder	NR2E3 ag-1	NR1D1 modulator	NR2E3 ag-2	Rev-erbA confirm	others
CCOC(=O)c1cc(-c2ccccc2)sc1NC(=S)Nc1cccc(C)n1	i	i	i	26.1	i	i
CCCOc1ccc(/C(O)=C2/C(=O)C(=O)N(CCCn3ccnc3)C2c2cccs2)cc1 (stereo not given)	i	i	i	i	i	nt
CC(=O)c1cccc(NC(=O)c2csc(-n3nc(C)cc3C(F)(F)F)n2)c1	i	i	i	78	i	70	RORg DNA counter=i
CC(=O)[C@@H]1[C@@H]2C(=O)N(Cc3ccccc3)C(=O)[C@@H]2C2c3ccccc3C=CN21 (stereo not given in full)	i	i	i	26	i	28
Cc1ccc(S(=O)(=O)C(C#N)c2nc3ccccc3nc2N2CCC(C)CC2)cc1 (stereo not given)	i	i	nt	i	i	nt
Cc1ccc(-n2nnnc2SCC(=O)Nc2ccc3c(c2)OCCO3)cc1C	i	i	i	i	i	nt
CCOc1ccc2cc(C(=O)c3ccccc3)c(=O)oc2c1	i	i	i	i	i	nt
CC[C@H](NC(=O)[C@@H](Cc1ccccc1)NC(=O)[C@H]1O[C@@H](n2ccc(=O)[nH]c2=O)[C@H](O)[C@@H]1O)c1ccccc1	i	i	nt	i	nt	nt
Cc1cc(C(F)(F)F)n(-c2nc(C(=O)NN)cs2)n1	i	i	i	i	i	nt
CC1(C(=O)Nc2ccc3c(c2)OCO3)CCN1C(=O)CCc1cccs1 (stereo not given)	i	i	nt	i	i	nt
Cc1cc(OCc2cc(C(=O)NC3CCC3)no2)cc(C)c1Cl	nt	nt	i	nt	i	nt
CCOC(=O)C1=CCN(S(=O)(=O)c2ccccc2C)C1c1ccccc1 (stereo not given)	i	i	nt	i	i	nt
COc1ccccc1NC(=O)c1sc2nc3n(c(=O)c2c1C)CCC3	i	i	i	43	i	29
Cc1cccc(NC(=O)CN(C)C(=O)/C=C/c2ccccc2)c1C	i	i	nt	i	i	nt
CCS(=O)(=O)c1ccc(O)c(NC(=O)COc2ccc(OC)cc2)c1	i	i	i	i	i	nt
CCOC(=O)C1Nc2c(F)cc(C)cc2C2c3ccccc3CC12 (stereo not given)	i	i	i	109	i	44
Clc1ccc(-c2ccnc(Oc3cc(Cl)ccc3Cl)n2)cc1	i	i	i	35.3	i	38.6	RORg DNA counter=i
C[C@]1(CC/C(=C/CO)CO)[C@H](C=O)CC[C@@]23COC(=O)C2=CCC[C@@H]31	i	i	nt	i	i	nt
C[C@H](CO)N1C[C@H](C)[C@@H](CN(C)C(=O)Nc2cccc(C(F)(F)F)c2)OCc2cn(nn2)CCCC1=O	i	i	nt	i	nt	nt
Cn1cncc1C#Cc1ccc2cc(C3(O)CCCCC3)oc(=O)c2c1	i	i	i	70	i	43	RORg DNA counter=i
Cc1ccc2cc(C#N)c(SCC(=O)NCC3CCCO3)nc2c1 (stereo not given)	i	i	i	i	i	nt
CCOc1cc(-c2nc(-c3ccncc3)no2)cc(OCC)c1OCC	i	i	i	28	i	i
COc1ccc(-c2cc3ccc(OCC(C)=O)cc3oc2=O)cc1	i	i	i	i	i	nt
COc1cccc(OC)c1C(=O)NC(=S)Nc1cc(-c2nc3ccccc3[nH]2)ccc1Cl	i	i	i	26	i	24
O=C(Nc1ccc(F)cc1)c1sc2cc(C(F)(F)F)cnc2c1-c1cccs1	i	i	i	49.3	i	21.1
SMILES	PG9 binder	rCAG binder	NR2E3 ag-1	NR1D1 modulator	NR2E3 ag-2	Rev-erbA confirm	others
Cc1c(Cl)cc(C(C)C)c(O)c1CN1CCOCC1	i	i	nt	42	i	43	RORg DNA counter=i
COc1cc(OC)cc(C(=O)Nc2ccc(S(=O)(=O)Nc3ccccn3)cc2)c1	i	i	i	25	i	i
Cc1ccsc1C(=O)NNC(=O)c1cccc(S(=O)(=O)N2CCCC2)c1	i	i	i	18	i	i
N#Cc1c(N)oc(-c2cccs2)c1-c1cccs1	i	i	i	24.3	i	33.8
O=C(c1ccco1)[C@@H]1[C@@H]2C(=O)N(c3ccccc3)C(=O)[C@@H]2C2c3ccccc3C=CN21 (stereo not given in full)	i	i	i	i	i	nt
N#Cc1c(N2CCOCC2)nsc1-c1ccc(C(F)(F)F)cc1	i	i	i	22.1	i	i
CC[C@]12c3[nH]c4cc(CCC(=O)N(C)C)ccc4c3CCN1C(=O)[C@@H](CC(=O)NCc1ccco1)C[C@@H]2C(=O)N1CCN(C(=O)C2CC2)CC1	i	i	nt	i	i	nt
Cc1ccc(S(=O)(=O)N2CCC(C(=O)OCC(=O)N(Cc3ccccc3)C(C)C)CC2)cc1C	i	i	nt	i	i	nt
COCCCNC(=O)C[C@H]1C[C@@]2(C(=O)OC)C(=C[C@H](C(C)C)O[C@@H]2C2CC2)N(Cc2ccccc2)C1=O	i	i	nt	i	nt	nt
Cc1ccc(N2NC(=O)/C(=C/c3ccc(-c4ccc(Cl)c(C(=O)O)c4)o3)C2=O)cc1	i	i	i	i	i	nt
COc1ccc(N2CCN(c3ccc(N)cc3C#N)CC2)cc1	i	i	i	i	i	nt
CC1(C(=O)NS(=O)(=O)c2ccccc2Cl)CCN1C(=O)Cc1ccc(Cl)cc1Cl (stereo not given)	i	i	nt	i	i	nt
CCCN1C(=O)S/C(=C/c2ccc(N3CCOCC3)o2)C1=O	i	i	i	47	i	45	RORg DNA counter=i
COCCN(Cc1cc2cc(C)ccc2n2nnnc12)C(=S)Nc1ccc(C)cc1	i	i	i	104.1	i	49.4	RORg DNA counter=i
Cc1ccc(-c2nc3c(C)cc(Br)cn3c2Cc2cccc(F)c2)cc1	i	i	nt	21	i	20
COc1ccc(CNC(=O)CN(C)Cc2ccc(C(C)(C)C)cc2)cc1	i	i	i	25	i	i
O=C(CN1C(=O)c2ccccc2C1=O)N1CCN(c2nnc(-c3ccccc3)c3ccccc23)CC1	i	i	i	29.5	i	i
O=C(CSc1nc(C2CC2)nc2ccccc12)Nc1ccccc1Cl	i	i	i	21	i	i
O=C(C(=O)N1CCN(C(=O)c2cccs2)CC1)c1cccc(C(F)(F)F)c1	i	i	nt	i	nt	nt
COc1ccc(C(C)(C)C)cc1NC(=O)C1=CC=CN2CCS(=O)(=O)N=C12	i	i	nt	24.3	i	29.6	RORg DNA counter=i
